From article PMC11840771 (ACS Omega, 2025)
Like-named read-outs stand apart in the source and are kept apart here.

Assays:
HER2-TK [1] = target: T1, HER2-TK (Homo sapiens, UniProt P04626); test: SPR kinetic analysis of binding to immobilized HER2-TK
HER2-TK [2] = target: T1, HER2-TK; test: HER2-TK inhibitory activity assay; assay type: biochemical
[3] = system: SKOV3 (HER2-positive cell); test: MTT cell viability assay, SKOV3; assay type: cell-based, human; settings: read-out: cell inhibition IC50 SKOV3 (HER2-positive cell), 72 h, mean ± SD
Outline: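 SKOV3 cells grown in DMEM at 37 °C, 5% CO2, seeded at 1 × 10^4 cells/well and left 16 h. Test compound from DMSO stock (final DMSO ≤1%) was added in complete medium, 2-fold dilutions from 100 μM, for 72 h. MTT added for 3 h at 37 °C, formazan dissolved in DMSO, read at 550/590 nm. Triplicate; IC50 by nonlinear regression.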

[4] = SPR, PBS pH 7.4 with 5% DMSO, mean ± SD

T1 sequence (P04626 676-1255 limits assumed): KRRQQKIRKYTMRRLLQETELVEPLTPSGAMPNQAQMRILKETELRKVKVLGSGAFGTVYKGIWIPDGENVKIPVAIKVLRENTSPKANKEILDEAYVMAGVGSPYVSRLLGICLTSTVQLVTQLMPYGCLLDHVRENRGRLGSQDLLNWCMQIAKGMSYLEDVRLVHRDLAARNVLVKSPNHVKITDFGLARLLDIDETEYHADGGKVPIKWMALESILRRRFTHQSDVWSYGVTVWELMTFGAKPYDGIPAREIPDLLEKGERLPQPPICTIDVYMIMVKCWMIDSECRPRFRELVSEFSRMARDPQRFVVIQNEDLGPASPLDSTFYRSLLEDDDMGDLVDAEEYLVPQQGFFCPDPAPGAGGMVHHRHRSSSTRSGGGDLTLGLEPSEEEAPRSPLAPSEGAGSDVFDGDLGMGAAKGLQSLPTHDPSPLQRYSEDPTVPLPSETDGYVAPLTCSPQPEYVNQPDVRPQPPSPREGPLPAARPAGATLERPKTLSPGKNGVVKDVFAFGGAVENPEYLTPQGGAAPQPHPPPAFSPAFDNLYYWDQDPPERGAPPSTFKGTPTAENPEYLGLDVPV

SMILES	Kd (HER2-TK [1]) [µM]	kd (HER2-TK [1]; [4])	IC50 (HER2-TK [2]) [µM]	IC50 [3] [µM]	kd (HER2-TK [1]; SPR)	kon (HER2-TK [1]; pH 7.4, read-out: ka) [M⁻¹ s⁻¹]	ka (HER2-TK [1]; [4])	kon (HER2-TK [1]; read-out: association rate constant (ka)) [M⁻¹ s⁻¹]
C=C(C)[C@@H]1CCC(C)=C[C@H]1c1c(O)cc(CCCCC)cc1O [CBD, cannabidiol]	6.16 ± 0.25	6.33 ± 0.06 10^–3/s	0.038 ± 0.002	13.8 ± 1.7	–	–	–	–
CS(=O)(=O)CCNCc1ccc(-c2ccc3ncnc(Nc4ccc(OCc5cccc(F)c5)c(Cl)c4)c3c2)o1 [Lapatinib, reference compound]	–	–	–	8 ± 1.4	–	–	–	–
CCCCCc1cc(O)c2c(c1)OC(C)(C)c1ccc(C)cc1-2 [CBN, cannabinol]	26 ± 2.97	3.14 ± 0.09 10^–3/s	0.0874 ± 0.0017	–	3.14 × 10^–3 s^–1	122 ± 11	–	–
CCCCCc1cc(O)c(C/C=C(\C)CCC=C(C)C)c(O)c1 [CBG, cannabigerol]	17.1 ± 0.8	3.77 ± 0.02 10^–3/s	0.0247 ± 0.0026	16.6 ± 1	–	–	2.21 ± 0.11 10^2/(M·s)	221
CN(C)C/C=C/C(=O)Nc1cc2c(Nc3ccc(F)c(Cl)c3)ncnc2cc1O[C@H]1CCOC1 [Afatinib, reference compound]	–	9.95 ± 0.16 10^–3/s	–	8.4 ± 0.9	–	–	–	–
